TRPC6 inh: mouse TRPC6 channel inhibition; 310,000 compounds, 1.1% hits; HEK293-TRPC6, membrane potential dye, ACh-evoked depolarization; active compounds read low; B-score at 10 µM;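 active = B-score under library mean minus 3 SD, initial fluorescence not abnormally high, positive integrated signal ratio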;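 note: B-score derived from integrated fluorescence ratio over the kinetic read; more negative B-score means stronger inhibition of depolarization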
Target sequence (Q61143 whole entry, looked up): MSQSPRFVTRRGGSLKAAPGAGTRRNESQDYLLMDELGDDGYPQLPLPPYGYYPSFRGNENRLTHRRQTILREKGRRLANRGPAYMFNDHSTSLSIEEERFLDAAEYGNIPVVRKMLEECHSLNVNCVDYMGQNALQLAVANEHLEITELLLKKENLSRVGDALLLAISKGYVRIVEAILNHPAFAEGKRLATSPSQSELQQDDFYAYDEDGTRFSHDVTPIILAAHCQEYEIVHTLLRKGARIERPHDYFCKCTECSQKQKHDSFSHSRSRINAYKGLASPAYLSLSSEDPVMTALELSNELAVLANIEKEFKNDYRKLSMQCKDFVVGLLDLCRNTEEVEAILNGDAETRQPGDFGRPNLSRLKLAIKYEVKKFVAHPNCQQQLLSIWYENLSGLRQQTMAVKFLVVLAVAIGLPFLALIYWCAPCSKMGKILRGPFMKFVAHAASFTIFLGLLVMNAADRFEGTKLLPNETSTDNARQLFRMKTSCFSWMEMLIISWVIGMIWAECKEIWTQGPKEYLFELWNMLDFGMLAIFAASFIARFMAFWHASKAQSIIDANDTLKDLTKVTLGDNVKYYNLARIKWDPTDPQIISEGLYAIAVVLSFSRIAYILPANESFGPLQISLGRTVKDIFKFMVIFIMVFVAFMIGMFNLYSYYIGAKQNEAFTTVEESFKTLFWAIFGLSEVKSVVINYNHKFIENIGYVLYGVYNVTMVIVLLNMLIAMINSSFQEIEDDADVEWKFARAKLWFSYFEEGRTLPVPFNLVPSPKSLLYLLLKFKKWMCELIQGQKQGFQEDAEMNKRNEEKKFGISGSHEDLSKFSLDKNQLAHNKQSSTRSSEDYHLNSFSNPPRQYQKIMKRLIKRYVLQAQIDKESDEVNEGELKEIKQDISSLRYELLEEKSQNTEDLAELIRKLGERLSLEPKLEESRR
TRPC4 act: activators of mouse TRPC4 channel; AID 2237; HEK293 TRPC4beta/mu-opioid, Fluo4 calcium fluorescence; active compounds read high; 310,000 compounds, 0.49% hits; Q9QUQ5; B-score at 10 µM;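 active = B-score above 5 SD of library B-scores, and initial fluorescence ratio not above library mean plus 5 SD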;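 note: positive B-score marks a calcium rise read as TRPC4 activation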
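Incubation: 45 min room-temperature Fluo4 loading, 110 s read / System: HEK293 cells stably co-expressing mouse TRPC4beta and mu-opioid receptor / Signal: Fluo4 fluorescence, kinetic / Control set: buffer (low) and maximal DAMGO (high) / Measure: integrated baseline-normalised fluorescence ratio, converted to per-well B score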
TRPC6 activator: mouse TRPC6 channel activation. Q61143. HEK293-TRPC6 membrane potential dye fluorescence; active compounds read high. B-score at 10 µM. 310,000 compounds, 0.13% hits;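 active = B-score of the integrated fluorescence ratio above library mean plus 3 SD, and starting fluorescence ratio within library mean plus 5 SD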;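 note: higher score means more depolarization so channel activation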
TRPC4 PAM: TRPC4 (mouse) allosteric potentiation; 310,000 compounds, 0.42% hits; B-score at 10 µM; HEK293 TRPC4beta/mu-opioid, DAMGO EC20, Fluo-4 Ca2+ flux; active compounds read high;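 active = B-score of calcium response area above 5 SD of library B-scores, with initial fluorescence ratio within 5 SD of library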
TRPC4 block: TRPC4 (mouse) channel inhibition; Q9QUQ5; 300,000 compounds, 0.39% hits; B-score at 10 µM; HEK293 TRPC4beta/mu-opioid, DAMGO-evoked Fluo4 calcium flux; active compounds read low;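 active = B-score over 3 SD under the library average, no early fluorescence shift, positive overall ratio signal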
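Material: HEK293 cells with stable TRPC4beta plus mu-opioid receptor expression; probe or stimulus: DAMGO in two steps, submaximal then maximal; technique: Fluo4 calcium fluorescence by kinetic imaging, 5 s 1 Hz baseline; measure: integrated fluorescence ratio relative to baseline, converted to per-well B score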
TRPC4 sel inh 2: second selectivity test of TRPC6 inhibitors: effect on mouse TRPC4; shares compounds with TRPC6 inh; HEK293 TRPC4/MOR, membrane potential dye fluorescence; channel activated by saturating DAMGO dose; inhibition, % at 10 µM; 920 compounds, 42% hits;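 active = compounds whose fluorescence signal differed from control wells by over 3 SD, either direction, in both duplicate plates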
TRPC4 spec: mouse TRPC4 off-target activity of TRPC6 inhibitors; shares compounds with TRPC6 inh; HEK293 TRPC4/mu-opioid, membrane potential fluorescence; activity change, negative = inhibition, % at 10 µM; 920 compounds, 61% hits; AID 2777;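 active = rise or fall in signal beyond 3 SD of buffer-only wells in both replicate plates, either sign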;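 note: integrated kinetic ratio of fluorescence range over baseline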
HEK293 MPD ctr 2-1: second check of TRPC6 inhibitor effects in parental HEK293 cells. shares compounds with TRPC6 inh. parental HEK293 membrane potential dye fluorescence; maximal acetylcholine challenge after compound addition. signal change vs control, % at 10 µM. 920 compounds, 31% hits. AID 2779;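 active = membrane potential signal moving either way by over 3 SD of the maximum-effect control, in both duplicate plates, meaning non-specific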
HEK293 MPD ctr-1: parental HEK293 nonspecific activity of TRPC6 inhibitors; shares compounds with TRPC6 inh; 920 compounds, 60% hits; AID 2780; membrane potential signal change, % at 10 µM; parental HEK293 membrane potential dye fluorescence;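 active = membrane potential signal shifting up or down by more than 3 SD of buffer-only wells, on both duplicate plates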
HEK293 MPD ctr-2: parental HEK293 nonspecific activity of TRPC6 modulators; membrane potential signal change, % at 10 µM; membrane potential dye fluorescence; 2,400 compounds, 51% hits; AID 488924; shares compounds with TRPC6 inh;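 active = membrane potential signal moves up or down beyond 5 SD from buffer-only wells, on both duplicate plates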
HEK293 MPD ctr 2-2: parental HEK293 nonspecific activity of TRPC6 modulators, second screen; shares compounds with TRPC6 inh; membrane potential dye fluorescence; after compound, maximal acetylcholine stimulation; inhibition, % at 10 µM; 2,400 compounds, 14% hits; AID 488926;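 active = membrane potential signal drops by more than 5 SD from the mean control signal, in both duplicate plates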
TRPC4 ctr mod: selectivity of TRPC6 modulators against mouse TRPC4; AID 488927; percent change from control (negative = decrease, positive = increase), % at 10 µM; HEK293 TRPC4/mu-opioid, membrane potential fluorescence; 2,400 compounds, 69% hits; shares compounds with TRPC6 inh;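 active = membrane potential signal moved up or down beyond 5 SD of buffer control wells, in both duplicate plates, actives on both sides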
TRPC4/MOR inh 2: mouse TRPC4 off-target activity of TRPC6 modulators, second screen; HEK293 TRPC4/mu-opioid, membrane potential dye fluorescence; stimulated with maximal-effect DAMGO; AID 488928; 2,400 compounds, 55% hits; shares compounds with TRPC6 inh; inhibition, % at 10 µM;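 active = drop in membrane potential signal beyond 5 SD of the control wells in both duplicate plates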;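 note: TRPC4 counter screen for TRPC6 hits run under conditions tuned for TRPC6 not TRPC4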
TRPC6 block conf: confirmation of mouse TRPC6 inhibitors | shares compounds with TRPC6 inh | HEK293-TRPC6, membrane potential dye, ACh-evoked depolarization | inhibition, % at 10 µM | 3,300 compounds, 43% hits;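 active = fluorescence ratio falls more than 5 SD below the full-stimulation control mean, in both duplicate runs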;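 note: integrated fluorescence ratio of peak minus minimum over baseline after agonist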
TRPC6 act confirm: mouse TRPC6 activator confirmation | shares compounds with TRPC6 inh | HEK293-TRPC6 membrane potential dye fluorescence, FDSS | activation, % at 10 µM | 2,800 compounds, 11% hits | AID 488961;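 active = ratio signal rise beyond 5 SD above unstimulated control wells' mean, seen in both duplicate runs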
Large screens that a line does not name were inactive (follow-up assays come after a bar, where shown). Rows were chosen to be rich in hits. Some 2.3% of all compounds tested hit in one or more screens of this group.

Cc1ccc(NC(=O)N2CCCCCC2)c(C)c1	none
COc1ccc(C(=O)Nc2ccccc2C(=O)N/N=C/c2ccccn2)cc1OC	none
O=C(c1cccs1)N1CCN(c2ncc(C(F)(F)F)cc2Cl)CC1	none
CCOC(=O)C1=C(C)N=c2s/c(=C/c3ccc(OCC(=O)O)cc3)c(=O)n2C1c1ccc(OC)cc1OC (stereo not given)	TRPC6 activator 16 | HEK293 MPD ctr-2 active | HEK293 MPD ctr 2-2 inactive | TRPC4 ctr mod 62% | TRPC4/MOR inh 2 inactive | TRPC6 block conf inactive | TRPC6 act confirm 132%
CCN(CC1CCCN(CCc2cccc(OC)c2)C1)C(=O)c1ccc(COC)o1 (stereo not given)	none
O=C1c2cccc3c(N4CCCCC4)ccc(c23)C(=O)N1CCO	TRPC6 activator 12 | HEK293 MPD ctr-2 937% | HEK293 MPD ctr 2-2 144% | TRPC4 ctr mod 218% | TRPC4/MOR inh 2 122% | TRPC6 block conf inactive | TRPC6 act confirm 180%
COc1cc(/C=C2/SC(=S)N(Cc3ccccc3)C2=O)cc(Cl)c1O	TRPC4 act 174, TRPC6 activator 76, TRPC4 PAM 37 | HEK293 MPD ctr-2 active | HEK293 MPD ctr 2-2 inactive | TRPC4 ctr mod 520% | TRPC4/MOR inh 2 inactive | TRPC6 block conf inactive | TRPC6 act confirm 555%
CCN(CC)CCn1c(=N)n(CCOc2ccccc2)c2ccccc21	TRPC6 inh -12 | TRPC4 sel inh 2 52% | TRPC4 spec 15% | HEK293 MPD ctr 2-1 272% | HEK293 MPD ctr-1 6.5% | TRPC6 block conf inactive | TRPC6 act confirm inactive
CCOC(=O)C1CCCN(C(=O)c2ccc(C)c([N+](=O)[O-])c2)C1 (stereo not given)	TRPC6 inh -5.8 | HEK293 MPD ctr-2 inactive | HEK293 MPD ctr 2-2 64% | TRPC4 ctr mod inactive | TRPC4/MOR inh 2 inactive | TRPC6 block conf 54% | TRPC6 act confirm inactive
COc1ccc(C(=O)/C(C#N)=N/Nc2ccc([N+](=O)[O-])cc2)cc1	TRPC6 inh -5.72 | HEK293 MPD ctr-2 inactive | HEK293 MPD ctr 2-2 inactive | TRPC4 ctr mod inactive | TRPC4/MOR inh 2 inactive | TRPC6 block conf inactive | TRPC6 act confirm inactive
CCOC(=O)N1CCN(C(=O)Nc2cccc3ccccc23)CC1	none
CN1CCN(c2ccc([N+](=O)[O-])cc2/C=N/NC(=O)c2ccc(F)cc2)CC1	TRPC6 inh -6.02 | HEK293 MPD ctr-2 -174.0% | HEK293 MPD ctr 2-2 inactive | TRPC4 ctr mod -34.5% | TRPC4/MOR inh 2 inactive | TRPC6 block conf inactive | TRPC6 act confirm inactive
CC(=O)Nc1ccc(CN2CCN(CCc3ccccc3)C(CCO)C2)cc1 (stereo not given)	none

High-throughput results from PubChem BioAssay.
